≈ marks a conversion by molar mass, not a printed value.
What was measured:
Liver = experiment: (§1) Hepatic extraction in human liver S9 fractions at 2 uM by LC-MS/MS analysis; type: ADME; conditions: s9, 2 µM, 2 µM
Procedure, shortened: (§2)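 Compound at 2 μM incubated with S9 fractions at 37 °C for 90 min with NADPH and UDPGA. Quenched with aqueous acetonitrile/methanol containing internal standard and analysed by LC-MS/MS. Half-life from an exponential fit assuming first-order kinetics. Hepatic extraction predicted from half-life using the well-stirred model.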

[1] = Permeability of the compound from basolateral to apical side in human Caco2 cells at 10 uM; type: ADME, cell-based, Caco-2
Procedure, shortened: (§3)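 Caco-2 permeability at 10 μM compound, measured in apical-to-basolateral and basolateral-to-apical directions.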

Plasma [2] = experiment: (§4) Half life in human plasma at 2 uM by LC-MS/MS analysis; type: ADME, cell-free; conditions: 2 µM
Procedure, shortened: (§5)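 Compound at 2 μM incubated in plasma at 37 °C for up to 4 h. Aliquots quenched with 9 volumes of acetonitrile containing internal standard, then centrifuged. Supernatant analysed by LC-MS/MS.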

[3] = Half life in hamster intestinal S9 fractions at 2 uM by LC-MS/MS analysis; type: ADME, Intestine; conditions: cricetinae, s9, 2 µM; 2 µM
[4] = Hepatic extraction in hamster liver S9 fractions at 2 uM by LC-MS/MS analysis; type: ADME; conditions: cricetinae; procedure, shortened: as §2
Hepatitis C virus [5] = experiment: Antiviral activity against HCV genotype 4a infected in human HuH7 cells by luciferase reporter gene assay; type: functional, cell-based, Hepacivirus hominis
Hepatitis C virus [6] = experiment: Antiviral activity against HCV genotype 1b infected in human HuH7 cells by luciferase reporter gene assay; type: functional, cell-based, Hepacivirus hominis
Procedure, shortened: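 Luciferase-reporter genotype 1b subgenomic replicon in Huh-7 cells; EC50 is concentration giving 50% inhibition. Values are averages of at least three repeats.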

[7] = Permeability of the compound from apical to basolateral side in human Caco2 cells at 10 uM; type: ADME, cell-based, Caco-2; procedure, shortened: as §3
Hepatitis C virus [8] = experiment: Antiviral activity against HCV genotype 1a infected in human HuH7 cells by luciferase reporter gene assay; type: functional, cell-based, Hepacivirus hominis, subtype 1a
[9] = Half life in hamster plasma at 2 uM by LC-MS/MS analysis; type: ADME, cell-free; conditions: cricetinae, 2 µM; procedure, shortened: as §5
[10] = system: RNA-directed RNA polymerase (Hepacivirus hominis), O39930 [UNDEFINED MUTATION]; experiment: Inhibition of HCV genotype 1b wild-type NS5B RNA dependent RNA polymerase S282T mutant relative to control; conditions: Hepatitis C virus subtype 1b
[11] = Inhibition of HCV genotype 1b wild-type NS5B RNA dependent RNA polymerase; design: species or system Hepatitis C virus subtype 1b
[12] = as §1; type: ADME; conditions: liver S9 fractions, read-out: ERH; procedure, shortened: as §2
[13] = as §4; type: ADME, cell-free; procedure, shortened: as §5
[14] = Prodrug activation in Syrian golden hamster liver assessed as triphosphate metabolite formation at 5 mg equivalents/kg, po after 1 hr by LC-MS/MS analysis; type: ADME, organism-based, Mesocricetus auratus; conditions: in vivo
Procedure, shortened: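 Golden Syrian hamsters (groups of 12) dosed orally at 5 mg-eq/kg in EtOH/PEG400/water buffered with 50 mM pH 4 citrate. Livers harvested under isoflurane at 1 h and extracted in cold KOH/EDTA/70% MeOH with Cl-ATP. Triphosphate measured by LC/MS/MS, with endogenous ATP checked for sample stability.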

Plasma [15] = experiment: Stability in rat plasma at 2 uM up to 4 hrs by LC-MS/MS analysis; type: ADME, cell-free; procedure, shortened: as §5
[16] = Fraction absorbed in Beagle dog at 5 mg/kg, po; type: ADME, organism-based, Canis lupus familiaris; conditions: in vivo, read-out: Fabs
Procedure, shortened: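 Male beagle dogs dosed orally at 5 mg/kg. Fraction absorbed determined by portal vein sampling.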

[17] = Half life in human intestinal S9 fractions at 2 uM by LC-MS/MS analysis; type: ADME, Intestine; procedure, shortened: as §2
[18] = Solubility of the compound in pH 7.4 solution; type: physicochemical
Procedure, shortened: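 Solubility measured at pH 7.4 using amorphous material.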

[19] = Hepatitis C virus, genotype 1b, Huh-7
[20] = Hepatitis C virus, genotype 4a, Huh-7
[21] = Hepatitis C virus, subtype 1a, Huh-7

With `CC(C)OC(=O)C1(NP(=O)(OC[C@H]2O[C@@H](c3cnc4c(N)ncnn34)[C@](C)(F)[C@@H]2O)Oc2ccccc2)CCC1` (stereo in doubt; 54) the ERH (Liver) was 78%, the permeability ([1]; caco-2, 10 µM, 10 µM) was 9.2 ×10⁻⁶ cm/s and the t1/2 (Plasma [2]) was > 13.2 h. It also gave a t1/2 [3] of 0.3 h, an ERH ([4]; s9, 2 µM, 2 µM) of 96% and an EC50 (Hepatitis C virus [5]) of 0.74 µM. For the same molecule, the EC50 (Hepatitis C virus [6]) was 31.2 µM, the permeability ([7]; caco-2, 10 µM, 10 µM) was 1.3 ×10⁻⁶ cm/s and the EC50 (Hepatitis C virus [8]) was 7.3 µM. It also gave a t1/2 [9] of 7.17 h.

In the case of `C[C@@]1(F)[C@H](O)[C@@H](COP(=O)(O)OP(=O)(O)OP(=O)(O)O)O[C@H]1c1ccc2c(N)ncnn12`, the fold change (FC) [10] is reported as 2.8, the EC50 (Hepatitis C virus [6]; [19]) is reported as > 89 µM and the IC50 [11] is reported as 0.046 µM.

With `C[C@@]1(F)[C@H](O)[C@@H](COP(=O)(O)OP(=O)(O)OP(=O)(O)O)O[C@@]1(C#N)c1ccc2c(N)ncnn12` [GS-441326] the fold change (FC) [10] was 6, the EC50 (Hepatitis C virus [6]; [19]) was > 89 µM and the IC50 [11] was 0.42 µM.

For `CC(C)OC(=O)C1(NP(=O)(OC[C@H]2O[C@@H](c3cnc4c(N)ncnn34)[C@](C)(F)[C@@H]2O)Oc2ccccc2)CCC1` (stereo in doubt; 37), the hepatic extraction ratio at 2 µM [12] was 0.79, the Papp B→A at 10 µM ([1]; Caco-2, read-out: permeability) was 9.7 ×10⁻⁶ cm/s and the half-life at 2 µM [13] was 8.9 h. For the same molecule, the liver triphosphate concentration [14] was 1.89 µM, the t1/2 [3] was 0.8 h and the hepatic extraction ratio at 2 µM ([4]; liver S9 fractions, read-out: ERH) was 0.93. For the same molecule, the EC50 (Hepatitis C virus [5]; [20]) was 0.38 µM, the Stability (Plasma [15]) was “Unstable” and the EC50 (Hepatitis C virus [6]) was 18.8 µM. The Papp A→B at 10 µM ([7]; Caco-2, read-out: permeability) was 2.4 ×10⁻⁶ cm/s, the Fa [16] was > 70% and the half-life at 2 µM [17] was > 13.2 h. The solubility [18] was 538 µg/mL (≈ 930 µM), the EC50 (Hepatitis C virus [8]) was 2.3 µM and the t1/2 [9] was > 13.2 h.

`CC[C@H](NP(=O)(OC[C@H]1O[C@@H](c2cnc3c(N)ncnn23)[C@](C)(F)[C@@H]1O)Oc1ccccc1)C(=O)OC(C)C` (stereo not given in full) gave an EC50 (Hepatitis C virus [5]; [20]) of 2 µM, an EC50 (Hepatitis C virus [6]; [19]) of 5.6 µM and an EC50 (Hepatitis C virus [8]; [21]) of 2.6 µM.

In the case of `CC[C@H](C)OC(=O)C(C)(C)NP(=O)(OC[C@H]1O[C@@H](c2cnc3c(N)ncnn23)[C@](C)(F)[C@@H]1O)Oc1ccccc1` (stereo not given in full), the EC50 (Hepatitis C virus [5]; [20]) is reported as 3.6 µM, the EC50 (Hepatitis C virus [6]; [19]) is reported as > 88 µM and the EC50 (Hepatitis C virus [8]; [21]) is reported as 36 µM.

With `CC[C@@H](C)OC(=O)[C@@H](C)NP(=O)(OC[C@H]1O[C@@H](c2cnc3c(N)ncnn23)[C@](C)(F)[C@@H]1O)Oc1ccccc1` (stereo not given in full) the EC50 (Hepatitis C virus [5]; [20]) was > 88 µM, the EC50 (Hepatitis C virus [6]; [19]) was > 88 µM and the EC50 (Hepatitis C virus [8]; [21]) was > 88 µM.

`COCCOC(=O)C1(NP(=O)(OC[C@H]2O[C@@H](c3cnc4c(N)ncnn34)[C@](C)(F)[C@@H]2O)Oc2ccccc2)CCC1` (stereo not given in full) showed an EC50 (Hepatitis C virus [5]; [20]) of 1.5 µM, an EC50 (Hepatitis C virus [6]; [19]) of 6.1 µM and an EC50 (Hepatitis C virus [8]; [21]) of 3.4 µM.

With `CC(C)C[C@H](NP(=O)(OC[C@H]1O[C@@H](c2ccc3c(N)ncnn23)[C@](C)(F)[C@@H]1O)Oc1ccccc1)C(=O)OC(C)C` (stereo not given in full) the EC50 (Hepatitis C virus [5]; [20]) was 0.59 µM, the EC50 (Hepatitis C virus [6]; [19]) was 0.69 µM and the EC50 (Hepatitis C virus [8]; [21]) was 0.74 µM.

`CCOC(=O)C1(NP(=O)(OC[C@H]2O[C@@H](c3cnc4c(N)ncnn34)[C@](C)(F)[C@@H]2O)Oc2ccccc2)CCCC1` (stereo not given in full) gave an EC50 (Hepatitis C virus [5]; [20]) of 0.38 µM, an EC50 (Hepatitis C virus [6]; [19]) of 2 µM and an EC50 (Hepatitis C virus [8]; [21]) of 1 µM.

In the case of `CC[C@@H](C)OC(=O)C(C)(C)NP(=O)(OC[C@H]1O[C@@H](c2cnc3c(N)ncnn23)[C@](C)(F)[C@@H]1O)Oc1ccccc1` (stereo not given in full), the EC50 (Hepatitis C virus [5]; [20]) is reported as 1.1 µM, the EC50 (Hepatitis C virus [6]; [19]) is reported as > 88 µM and the EC50 (Hepatitis C virus [8]; [21]) is reported as 28.7 µM.

`CC(C)OC(=O)C1(NP(=O)(OC[C@H]2O[C@@H](c3cnc4c(N)ncnn34)[C@](C)(F)[C@@H]2O)Oc2ccccc2)CCCC1` (stereo not given in full) gave an EC50 (Hepatitis C virus [5]; [20]) of 3.9 µM, an EC50 (Hepatitis C virus [6]; [19]) of 51.6 µM and an EC50 (Hepatitis C virus [8]; [21]) of 11.3 µM.

Reference: ChEMBL document CHEMBL4007470, “Discovery of a 2'-fluoro-2'-C-methyl C-nucleotide HCV polymerase inhibitor and a phosphoramidate prodrug with favorable properties” (Bioorg Med Chem Lett, 2017)
